Screening data as filed in PubChem BioAssay.
RGS4 act – potentiators or activators of RGS4 | HEK293 M3R/inducible RGS4, carbachol calcium flux Fluo4; hits give low values | B-score at 10 µM | hit rate 0.92% among 310,000;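 active = B-score of the integrated calcium signal more than 4 SD below the library mean, with starting fluorescence not abnormally high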;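 also: negative B-score means reduced calcium response which marks RGS4 activation or potentiation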
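Assay system: Inducible-RGS4 HEK293 cells carrying M3 receptor | Schedule: Compound preincubation 20 min at room temperature before agonist | Signal: Kinetic calcium fluorescence imaging with Fluo4-AM dye, 2 µM | Read-out basis: B score from integrated fluorescence ratio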
RGS4 inh – inhibitors of human RGS4; P49798; HEK293 M3R/RGS4 inducible, Fluo-4 calcium flux; hits give high values; triggered by carbachol at its EC20; B-score at 10 µM; hit rate 0.45% among 310,000; AID 463165;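 active = B-score, a plate-corrected calcium signal, over three deviations above library mean, with baseline fluorescence within five deviations of library mean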;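 also: RGS4 expression induced by doxycycline in cells with stable M3 receptor; B-score is computed from the integrated fluorescence ratio over baseline after carbachol; higher B-score means a larger calcium signal and so more RGS4 inhibition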
Target sequence (P49798 whole entry, looked up): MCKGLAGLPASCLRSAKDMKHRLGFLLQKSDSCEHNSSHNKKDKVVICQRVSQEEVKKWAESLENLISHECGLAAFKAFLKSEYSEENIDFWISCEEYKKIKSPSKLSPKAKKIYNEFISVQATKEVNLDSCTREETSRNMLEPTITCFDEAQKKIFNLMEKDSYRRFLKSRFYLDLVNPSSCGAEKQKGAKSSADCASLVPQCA
MrgX1 agonist – activates human MrgX1 receptor signaling; MrgX1-HEK293 cells, Fluo-4 calcium fluorescence, agonist mode; hits give high values; Q96LB2; B-score at 10 µM; hit rate 0.44% among 310,000;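 active = calcium response B-score plate-corrected fluorescence ratio at least 3 library SD, with starting fluorescence B-score inside 5 SD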
Target sequence (Q96LB2 whole entry, looked up): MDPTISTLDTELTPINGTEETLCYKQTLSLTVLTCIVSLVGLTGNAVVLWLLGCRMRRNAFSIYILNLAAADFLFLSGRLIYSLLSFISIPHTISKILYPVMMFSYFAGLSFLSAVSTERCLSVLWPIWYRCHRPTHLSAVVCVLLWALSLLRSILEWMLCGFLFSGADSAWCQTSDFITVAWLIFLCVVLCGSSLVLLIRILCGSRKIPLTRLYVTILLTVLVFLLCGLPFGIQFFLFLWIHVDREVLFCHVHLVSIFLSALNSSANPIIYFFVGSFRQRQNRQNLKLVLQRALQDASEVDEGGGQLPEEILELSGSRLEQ
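Material – MrgX1-expressing HEK293 cells · Input – 15,000 cells seeded per well · Dosing – compound as first of three additions · Times – overnight seeding, then 1 h dark dye loading · Measured by – kinetic Fluo-4 NW fluorescence of intracellular calcium · Read-out – B-scored fluorescence response ratio · Benchmarks – positive and negative control wells on each plate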
MrgX1 PAM – human MrgX1 positive allosteric modulation, primary screen | MrgX1-HEK293, Fluo-4 calcium flux, FDSS; hits give high values | hit rate 0.63% among 310,000 | B-score at 10 µM | AID 588675;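 active = plate-corrected calcium response at least 3 library SD above typical, normal starting fluorescence, not activating the receptor alone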;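 also: compound read alongside a low EC10 to EC30 dose of BAM8-22 agonist; peak minus trough fluorescence over baseline measured at the second addition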
MrgX1 antagonist – antagonists of human MrgX1 receptor | Q96LB2 | MRGX1-HEK293 calcium flux, Fluo-4, BAM8-22 antagonism; hits give low values | B-score at 10 µM | hit rate 1.3% among 310,000 | AID 588676;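 active = calcium-response B-score plate-corrected more than 3 library SD below zero, starting fluorescence within 5 deviations, no agonist response on first addition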;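 also: peak minus trough fluorescence over baseline after final BAM8-22 challenge near maximal dose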
MrgX1 antag conf – confirmation of human MrgX1 receptor antagonists. remaining BAM8-22 calcium response % of control (hits give low values), % at 10 µM. MrgX1-HEK293, BAM8-22 calcium flux, Fluo-4; hits give low values. hit rate 19% among 2,300. shares compounds with MrgX1 antagonist;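 active = remaining agonist calcium response no higher than 100% minus 3 SD of agonist-only control wells, with starting fluorescence near control levels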;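 also: agonist BAM8-22 given at a near maximal EC90 to ECmax level; peak minus minimum fluorescence divided by baseline after agonist addition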
HEK293 Ca flux – activity in parental HEK293 cells lacking MrgX1 | shares compounds with MrgX1 antagonist | fluorescence ratio F(max-min)/F0 at 10 µM | Fluo-4 calcium fluorescence, FDSS | hit rate 2% among 4,000;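 active = duplicate-averaged calcium fluorescence ratio at least three times the standard deviation of buffer wells, a nonspecific response in parental cells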
HEK293 Ca counter – MrgX1 allosteric activator counter-screen hit in parental HEK293 cells; parental HEK293 calcium flux, Fluo-4 fluorescence ratio; hits give high values; fluorescence ratio F(max-min)/F0 at 10 µM; hit rate 0.4% among 4,000; shares compounds with MrgX1 antagonist;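 active = calcium fluorescence ratio, averaged over duplicates, at least 3 SD of the buffer-well ratio, meaning a nonspecific response in receptor-free cells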;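 also: untransfected parental HEK293 lacking MrgX1 used as counterscreen for MrgX1 allosteric activators; fluorescence change taken during the second addition on a kinetic imager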
HEK293 Ca cntr2 – counter-screen for MrgX1 activators: effect in parental HEK293 cells. fluorescence ratio F(max-min)/F0 at 10 µM. shares compounds with MrgX1 antagonist. hit rate 8.7% among 4,000. Fluo-4 calcium fluorescence (FDSS); hits give high values;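 active = calcium fluorescence ratio at least three times the spread of buffer wells, meaning a non-specific response in parental cells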
Numbers stand for hits; n = inactive; x = not tested or not shown. An excerpt weighted towards active compounds, which were near 3.5% of everything screened.

SMILES | RGS4 act | RGS4 inh | MrgX1 agonist | MrgX1 PAM | MrgX1 antagonist | MrgX1 antag conf | HEK293 Ca flux | HEK293 Ca counter | HEK293 Ca cntr2
COc1cccc(N2[C@@H](CC(=O)O)c3cc(C(F)(F)F)ccc3S2(=O)=O)c1 | n | n | n | n | n | x | x | x | x
O=C(O)C(c1ccccc1)N1C(=O)/C(=C/c2cccs2)SC1=S (stereo not given) | n | n | n | n | n | x | x | x | x
O=C(Nc1cccc(Cl)c1Cl)C1CCCC1 | n | n | n | n | n | x | x | x | x
Cc1ccc(CC(=O)NCc2ccc(F)cc2)cc1 | n | n | n | n | -5 | n | n | n | n
Cc1ccc(S(=O)(=O)N(C)C)cc1NC(=S)NC(=O)C12CC3CC(CC(C3)C1)C2 | n | n | n | n | -6.6 | n | n | n | n
CCC(=O)Nc1ccccc1C(=O)OCC(=O)c1ccc2ccccc2c1 | n | n | n | n | -6.3 | n | n | n | n
CCOC(=O)C1=C(COC(=O)C2CC(=O)N(c3ccc(C)cc3)C2)NC(=O)NC1C (stereo not given) | n | n | n | n | -5.77 | n | n | n | n
Cc1ccc(NC(=O)CN2C(=O)S/C(=C/c3ccc(-c4cc(C(=O)O)ccc4C)o3)C2=O)cc1C | n | n | n | n | n | x | x | x | x
COc1ccccc1N1CCN(C(=O)C2CCCO2)CC1 (stereo not given) | n | n | n | n | -8.23 | n | n | n | n
CCOC(=O)CNC(=O)COc1coc(CN2CCN(Cc3ccccc3)CC2)cc1=O | n | n | n | n | n | x | x | x | x
CC(Oc1cc2oc(=O)c3c(c2cc1Cl)CCC3)C(=O)NCCCn1ccnc1 (stereo not given) | n | n | n | n | n | x | x | x | x
O=C(c1ccc([N+](=O)[O-])cc1[N+](=O)[O-])n1cnc2ccccc21 | n | n | n | n | n | x | x | x | x
CCOc1ccccc1N(CC(=O)N1CCC(C)CC1)S(=O)(=O)c1ccc(C)cc1 | n | n | n | n | n | x | x | x | x
Cc1cccc(C(=O)N2CCCC(N3CCN(Cc4ccc5c(c4)OCO5)CC3)C2)n1 (stereo not given) | n | n | n | n | n | x | x | x | x
CC(=O)c1ccc(N/N=C(/C(N)=O)C2=NC(C)(C)Cc3ccccc32)cc1 | n | n | n | n | n | x | x | x | x
C=CCn1c(O)c(CN2CCOCC2)c(C)c(C#N)c1=O | n | n | n | n | -6.4 | n | n | n | n
CCCn1c(=N)n(CC(=O)c2cccs2)c2ccccc21 | n | n | n | n | -4.6 | n | n | n | n
NC(=O)c1ccc(NC(=O)CCc2nc3sc4c(c3c(=O)[nH]2)CCCC4)cc1 | n | n | n | n | n | x | x | x | x
CN1CCN(C2=Nc3c(Cl)cc(Cl)c4cccc2c34)CC1 | n | n | n | n | -5.82 | n | n | n | 48.6
CCOc1ccccc1N1CCN(C(=O)c2cc(-c3cccnc3)nc3c(Cl)cccc23)CC1 | n | n | n | n | -5.8 | n | 0.42 | n | n
Cc1cc(C)cc(NC(=O)CSc2nc3[nH]ncc3c(=O)[nH]2)c1 | n | n | n | n | -9.1 | n | n | n | n
NS(=O)(=O)c1cccc(NC(=O)Nc2ccc(Cl)cc2)c1 | n | n | n | n | -6.3 | 83% | n | n | n
COc1ccc(C(CNC(=O)C(CC(C)C)NS(=O)(=O)c2ccc(C)cc2)N2CCOCC2)cc1 (stereo not given) | n | n | n | n | n | x | x | x | x
NC(CC(=O)O)c1cccc(OCc2ccccc2)c1 (stereo not given) | x | x | n | n | -5.4 | 75% | n | n | n
Cc1occc1C(=O)N/N=C/c1cccs1 | n | n | n | n | -10.3 | 83.3% | n | n | n
SMILES | RGS4 act | RGS4 inh | MrgX1 agonist | MrgX1 PAM | MrgX1 antagonist | MrgX1 antag conf | HEK293 Ca flux | HEK293 Ca counter | HEK293 Ca cntr2
COc1cc(Cl)c(CN2CCC(CO)(CCOc3ccccc3)CC2)cc1OC | n | n | n | n | n | x | x | x | x
CNC(=S)N(CCO)Cc1cc2cc3c(cc2[nH]c1=O)OCCO3 | n | n | n | n | n | x | x | x | x
Cc1cc(C(=O)CSc2nc3ccccc3[nH]2)c(C)n1CC1CCCO1 (stereo not given) | n | n | n | n | -8.1 | 9.7% | n | n | n
CN1CCN(c2ccc(-c3ccnn3C(=O)Nc3ccccc3)cc2)CC1 | n | n | n | n | -10 | n | n | n | n
Cc1ccc(NC(=O)NC2CCCc3ccccc32)cc1 (stereo not given) | n | n | n | n | -5.3 | n | n | n | n
CCOc1ccc(CNc2ccc(S(N)(=O)=O)cc2)cc1 | n | n | n | n | n | x | x | x | x
Cc1cccc(NC(=O)C(=O)NCC2CCCN2S(=O)(=O)c2cccs2)c1C (stereo not given) | n | n | n | n | -5.5 | n | n | n | n
CCc1nc(SCC(=O)Nc2cc(OC)ccc2OC)c2c(C)c(C)sc2n1 | n | n | n | n | n | x | x | x | x
C=C1c2ccccc2NC(=O)N1c1ccc(C)cc1 | n | n | n | n | -8.7 | n | n | n | n
Cc1cc(N)n2ncc(-c3ccc(F)cc3)c2n1 | n | n | n | n | n | x | x | x | x
CN(Cc1ccccc1)C(NC(=O)c1ccccc1)C(Cl)(Cl)Cl (stereo not given) | n | n | n | n | n | x | x | x | x
N#Cc1c(NC(=O)c2ccc(Cn3cc(Br)cn3)o2)sc2c1CCCCC2 | n | n | n | n | n | x | x | x | x
Cn1nnnc1SCc1csc(C2C(C#N)=C(N)OC3=C2C(=O)CCC3)c1 (stereo not given) | n | n | n | n | n | x | x | x | x
CC1c2[nH]c3ccccc3c2CCN1C(=O)Nc1ccccc1 (stereo not given) | n | n | n | n | -7.5 | n | n | n | n
CC1(C)CC(=O)c2c(O)cc(O)cc2O1 | n | n | n | n | n | x | x | x | x
Cn1c(=O)c2c(nc(CN3CCc4ccccc4C3)n2CCCO)n(C)c1=O | n | n | n | n | n | x | x | x | x
CNc1c(C(=O)O)ccc2c1C(=O)c1ccccc1C2=O | n | n | n | n | -8.6 | n | n | n | n
CC(C)c1nc2scc(-c3ccc(Cl)cc3)c2c(=O)n1N | n | n | n | n | n | x | x | x | x
